Measured values: ChEMBL document CHEMBL1138812, “Synthesis and antiviral evaluation of polyhalogenated imidazole nucleosides: dimensional analogues of 2,5,6-trichloro-1-(beta-D-ribofuranosyl)benzimidazole” (J Med Chem, 2004)

What was measured:
Human alphaherpesvirus 1 = experiment: Inhibitory activity against herpes simplex virus type-1 cultures was determined by ELISA assay; type: functional, organism-based
Procedure, shortened: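 BSC-1 cells, 10000 per well in MEM(E) with 10% calf serum, incubated overnight at 37 °C. Drug added in quadruplicate with HSV-1 (KOS) at 100 pfu/well and incubated 3 days at 37 °C. Plates blocked, probed with HRP-conjugated rabbit anti-HSV-1 and developed with TMB; reaction stopped with H2SO4 and read at 450/570 nm. Percent absorbance reduction versus virus-only wells, IC50 by regression.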

HFF = experiment: Concentration required to inhibit stationary human HFF cell line growth was determined by microscopy examination; type: functional, cell-based
Procedure, shortened: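 Toxicity judged by microscopic inspection of uninfected stationary HFF cells in the HCMV plaque assay, scored at the time plaques were counted. Results come from duplicate experiments. IC50 from linear regression of percent inhibition against log concentration.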

Human betaherpesvirus 5 = experiment: Concentration required to inhibit plaque formation in human cytomegalovirus cultures was determined; type: functional, organism-based
Procedure, shortened: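 HFF monolayers infected with about 100 pfu/cm² of HCMV Towne strain (plaque-purified P₀). After adsorption, compound (10 mg/mL DMSO stock, diluted in medium) added at four to eight concentrations in duplicate wells. After 7–10 days at 37 °C, cells fixed and stained with crystal violet and plaques counted microscopically. Percent plaque reduction versus drug-free wells, IC50 by regression against log concentration.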

KB = experiment: Concentration required to inhibit KB cell line growth was determined by crystal violet staining method; type: functional, cell-based; conditions: Homo sapiens
Procedure, shortened: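 KB cells, 3000–5000 per well, incubated overnight at 37 °C, then compound added at six to eight concentrations in quadruplicate. Grown 48 h at 37 °C under CO2 (two population doublings), fixed in 95% ethanol, stained with 0.1% crystal violet, dye eluted with acidified ethanol, absorbance 570 nm. IC50 taken from linear regression of percent inhibition against log concentration.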

Compound | IC50 (Human alphaherpesvirus 1) [µM] | IC50 (Human betaherpesvirus 5) [µM] | IC50 (KB) [µM] | IC50 (HFF) [µM]
OCC(CO)OCn1c(Cl)nc(Cl)c1Cl | 30 | > 100 | 25 | > 100
OCC(CO)OCn1c(Br)nc(Br)c1Br | > 100 | > 100 | > 100 | > 100
OC[C@H]1O[C@@H](n2cnc3cc(Cl)c(Cl)cc32)[C@@H](O)[C@H]1O | 30 | 42 | 36 | 24
OC[C@H]1O[C@@H](n2c(Br)nc3cc(Cl)c(Cl)cc32)[C@H](O)[C@@H]1O | – | 0.7 | > 100 | –
OC[C@H]1OC(n2c(Cl)nc3nc4cc(Cl)c(Cl)cc4cc32)[C@H](O)[C@@H]1O (some centres not stated) | 70 | 2 | – | –
Clc1nc(Cl)c(Cl)[nH]1 | – | 30 | – | 75
OCCOCn1c(Cl)nc(Cl)c1Cl | 35 | > 100 | 25 | 45
Clc1nc(Br)[nH]c1Cl | – | 41 | – | > 100
OC[C@H]1OC(n2c(Cl)nc3cc4cc(Cl)c(Cl)cc4nc32)[C@H](O)[C@@H]1O (some centres not stated) | 90 | 18 | – | –
OCCOCn1c(Br)nc(Br)c1Br | > 100 | > 100 | > 100 | > 100
Brc1nc(Br)c(Br)[nH]1 | – | 37 | – | 75

Continued, in another order:

IC50 (Human alphaherpesvirus 1) [µM] | IC50 (Human betaherpesvirus 5) [µM] | IC50 (KB) [µM] | Compound | IC50 (HFF) [µM]
> 100 | > 100 | > 100 | OC[C@H]1OC(n2cnc(Br)c2Br)[C@H](O)[C@@H]1O (some centres not stated) | > 100
> 100 | > 100 | > 100 | OCC1OC(n2c(Br)nc(Cl)c2Cl)[C@@H](O)C1O (some centres not stated) | > 100
> 100 | > 100 | > 100 | OC[C@H]1O[C@@H](n2c(Br)nc(Br)c2Br)[C@H](O)[C@H]1O | > 100
> 100 | > 100 | > 100 | OCC(CO)OCn1c(Br)nc(Cl)c1Cl | > 100
> 100 | > 100 | > 100 | OCCOCn1c(Br)nc(Cl)c1Cl | > 100
> 100 | > 100 | > 100 | OC[C@H]1O[C@@H](n2c(Br)nc(Cl)c2Cl)[C@H](O)[C@@H]1O | > 100
> 100 | 32 | 90 | OCC1OC(n2c(Br)nc(Br)c2Br)[C@@H](O)C1O (some centres not stated) | > 100
– | 2 | – | OC[C@H]1OC(n2c(Cl)nc3cc4cc(Cl)c(Cl)cc4cc32)[C@H](O)[C@@H]1O (some centres not stated) | –
60 | 30 | 65 | OC[C@H]1O[C@@H](n2c(Br)nc(Br)c2Br)[C@H](O)[C@@H]1O | 100
– | – | > 100 | OC[C@H]1O[C@@H](n2c(Cl)nc3cc(Cl)c(Cl)cc32)[C@H](O)[C@@H]1O | –
> 100 | > 100 | > 100 | OC[C@H]1O[C@@H](n2c(Br)nc(Cl)c2Cl)[C@H](O)[C@H]1O | > 100
50 | > 100 | > 100 | OC[C@H]1O[C@@H](n2c(Cl)nc(Cl)c2Cl)[C@H](O)[C@H]1O | > 100
> 100 | > 100 | > 100 | OC[C@H]1O[C@@H](n2c(Cl)nc(Cl)c2Cl)[C@H](O)[C@@H]1O | > 100
> 100 | > 100 | > 100 | OC[C@H]1OC(n2cnc(Cl)c2Cl)[C@H](O)[C@@H]1O (some centres not stated) | > 100
